Measurements from different studies.
Compare with care: the assays were run in different laboratories.
NMUR1: Neuromedin-U receptor 1 (NMUR1, Homo sapiens, UniProt Q9HB89)
JAK2: Tyrosine-protein kinase JAK2 (JAK2, Homo sapiens, UniProt O60674)

For `Nc1ccn([C@@H]2O[C@H](COP(=O)(O)OP(=O)(O)OP(=O)(O)O)[C@@H](O)[C@H]2O)c(=O)n1`, the Kd was 9300 nM (virB (Shigella flexneri, UniProt P0A247); binding; ITC).
`c1cncc(-c2cccc(Nc3nccc(NC4CCCCC4)n3)c2)c1` gave a Kd of 260 nM (Tyrosine-protein kinase JAK2, JH1 (JAK2, Homo sapiens, UniProt O60674); binding; competition with immobilised ligand).
With `ON=Cc1ccc(-c2ccc(O)c(F)c2)c(Cl)c1O` the EC50 was 72 nM (Estrogen receptor beta (ESR2, Homo sapiens, UniProt Q92731); reporter gene; agonist; luciferase).
The Ki of `CC(=O)CC(c1ccccc1)c1c(O)c2ccccc2oc1=O` (stereo not drawn) is reported as 0.095 µM (Vitamin K epoxide reductase complex subunit 1-like protein 1 (Homo sapiens, UniProt Q8N0U8); enzyme activity; inhibitor; fluorescence).
`Cc1cc2nc3c(=O)[nH]c(=O)nc-3n(C[C@H](O)[C@H](O)[C@H](O)COP(=O)(O)OP(=O)(O)OC[C@H]3O[C@@H](n4cnc5c(N)ncnc54)[C@H](O)[C@@H]3O)c2cc1C` has a Kd of 152 nM (Alpha-crystallin B chain (CRYAB, Homo sapiens, UniProt P02511); binding; lysate).
The Kd of `Cc1cnc(-c2ccc(-c3ccc(NC(=O)Nc4c(F)cc(F)cc4F)cc3F)c3c2C(=O)NC3)[nH]1` is reported as 11 nM (Tyrosine-protein kinase Lck (LCK, Homo sapiens, UniProt P06239); binding; competition with immobilised ligand).
The EC50 of `CC(C)C[C@H](NC(=O)[C@H](Cc1ccccc1)NC(=O)[C@@H](N)Cc1ccc(O)cc1)C(=O)N[C@@H](Cc1ccccc1)C(=O)N[C@@H](CCCNC(=N)N)C(=O)N1CCC[C@H]1C(=O)N[C@@H](CCCNC(=N)N)C(=O)N[C@@H](CC(N)=O)C(N)=O` is reported as 1.7 nM (NMUR1; β-arrestin recruitment; agonist).
For `CC(=O)Nc1cc(Oc2ccc3c(c2)CCN3C(=O)Nc2ccc(CN3CCN(C)CC3)c(C(F)(F)F)c2)ncn1`, the Ki was 22 µM (JAK2; enzyme activity; inhibitor; ELISA).
`C[C@@]12CCC(=O)N1c1cc(Nc3ncc(Cl)c(-c4cccc(-c5ccccc5)c4)n3)cnc1OC2` has a Kd of 0.45 nM (Phosphatidylinositol 5-phosphate 4-kinase type-2 gamma (PIP4K2C, Homo sapiens, UniProt Q8TBX8); binding).
`CC(C)C[C@H](NC(=O)[C@H](Cc1ccccc1)NC(=O)[C@H](Cc1ccc(O)cc1)NC(=O)CNC(=O)[C@H](CCCNC(=N)N)NC(=O)[C@H](CO)NC(=O)[C@H](CCC(N)=O)NC(=O)[C@H](CO)NC(=O)[C@H](C)NC(=O)[C@H](Cc1ccccc1)NC(=O)[C@@H]1CCCN1C(=O)[C@H](CO)NC(=O)[C@H](CCC(N)=O)NC(=O)[C@H](Cc1ccccc1)NC(=O)[C@H](CCC(=O)O)NC(=O)[C@H](CCC(=O)O)NC(=O)[C@H](CC(=O)O)NC(=O)[C@@H](NC(=O)[C@H](CCCNC(=N)N)NC(=O)[C@@H](N)Cc1ccccc1)C(C)C)C(=O)N[C@@H](Cc1ccccc1)C(=O)N[C@@H](CCCNC(=N)N)C(=O)N1CCC[C@H]1C(=O)N[C@@H](CCCNC(=N)N)C(=O)N[C@@H](CC(N)=O)C(N)=O` gave an EC50 of 0.12 nM (NMUR1; inositol phosphate; agonist; TR-FRET).
`O=C(/C=C/c1ccc(O)c2c1[C@H](C(=O)O[C@H](Cc1ccc(O)c(O)c1)C(=O)O)[C@@H](c1ccc(O)c(O)c1)O2)O[C@H](Cc1ccc(O)c(O)c1)C(=O)O` has a Kd of 3740 nM (Platelet glycoprotein 4 (CD36, Homo sapiens, UniProt P16671); binding; SPR).
With `COc1ccc2c(Oc3ccc4c(C(=O)Nc5ccccc5N)cccc4c3)ccnc2c1` the IC50 was > 500 nM (JAK2; enzyme activity; inhibitor).
